The target of assay [1] is Neuropeptide Y receptor type 5 (Homo sapiens, UniProt Q15761). As to the kind of experiment: Displacement of [125]PYY from human chimeric NPY Y5 receptor expressed in CHOK1 cells. Format: cell-based. The settings on record: cho-k1. Summed up: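 Binding to human chimeric Y5 receptor expressed in CHO-K1 cells; Ki values are the average of two determinations.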
The target of assay [2] is T1, Neuropeptide Y receptor type 5 (Rattus norvegicus) (UniProt Q63634).
T1 sequence (whole entry): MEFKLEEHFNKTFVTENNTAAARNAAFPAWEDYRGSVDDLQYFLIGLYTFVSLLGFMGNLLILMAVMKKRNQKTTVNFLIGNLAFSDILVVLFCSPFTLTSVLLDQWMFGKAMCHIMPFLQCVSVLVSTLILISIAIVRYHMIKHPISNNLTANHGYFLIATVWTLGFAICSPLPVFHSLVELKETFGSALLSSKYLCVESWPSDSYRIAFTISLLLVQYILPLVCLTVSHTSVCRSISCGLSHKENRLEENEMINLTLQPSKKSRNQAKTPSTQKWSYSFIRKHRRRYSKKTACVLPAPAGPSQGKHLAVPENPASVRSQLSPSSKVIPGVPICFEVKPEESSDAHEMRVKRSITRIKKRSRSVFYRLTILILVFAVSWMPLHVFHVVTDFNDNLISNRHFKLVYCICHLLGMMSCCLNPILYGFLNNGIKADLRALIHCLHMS
The assay is described as follows: Antagonist activity at rat NPY Y5 receptor expressed in HEK293 cells assessed as inhibition of forskolin-stimulated cAMP production. Format: functional, cell-based. Summed up:
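HEK293 cells expressing rat NPY Y5 receptor. Functional antagonism measured as the ability to overcome NPY inhibition of forskolin-stimulated cAMP production; reported as Kb.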
In general terms: Cyclic AMP is a second messenger, typically raised through Gs and lowered through Gi signalling.

The subject of the next assay is Rattus norvegicus. The assay is described as follows: Blockade of D-Trp[34]-NPY-induced food intake in po dosed rat. Format: functional.

One may read the Ki as the equilibrium dissociation constant of an inhibitor or competing ligand from its target. A lower Ki goes with tighter binding. A word on the Kb: it is the equilibrium dissociation constant of an antagonist, usually derived from a functional assay. For orientation: ED50 means the dose that gives a 50% effect, or the effect in half of the subjects. A lower ED50 goes with an effect at a small dose.

Sequence of Neuropeptide Y receptor type 5 (Q15761 whole entry, looked up): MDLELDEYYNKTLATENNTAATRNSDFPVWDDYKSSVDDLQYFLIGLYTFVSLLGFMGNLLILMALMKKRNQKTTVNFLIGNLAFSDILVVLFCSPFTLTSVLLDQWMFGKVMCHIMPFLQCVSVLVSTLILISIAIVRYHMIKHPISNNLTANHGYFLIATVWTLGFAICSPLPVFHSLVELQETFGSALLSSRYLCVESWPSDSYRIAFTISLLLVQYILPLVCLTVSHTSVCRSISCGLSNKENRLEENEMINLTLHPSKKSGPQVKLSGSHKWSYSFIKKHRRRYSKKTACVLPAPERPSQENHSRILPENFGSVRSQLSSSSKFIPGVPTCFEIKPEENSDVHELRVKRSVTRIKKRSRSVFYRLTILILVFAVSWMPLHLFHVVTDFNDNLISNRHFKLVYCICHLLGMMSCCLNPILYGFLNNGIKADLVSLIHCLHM

In turn, `CC(=O)N1CCC(N(C)C(=O)N[C@H]2CC[C@H](c3ccccc3)CC2)CC1` returned a Ki in assay [1] of 59 nM.

`CN(C(=O)NC1CCN(c2cccc(C#N)c2)CC1)C1CCN(S(C)(=O)=O)CC1` had a Ki in assay [1] of 27 nM.

In the case of `CCC(=O)N1CCC(N(C)C(=O)NC2CCN(c3cc(F)cc(F)c3)CC2)CC1`, the affinity in assay [1], expressed as Ki, was 6.3 nM. Against the preceding compound, the Ki is about 4.3-fold lower.

As to `CN(C(=O)NC1CCN(c2cccnc2)CC1)C1CCN(S(C)(=O)=O)CC1`, in assay [1], the Ki worked out at 405 nM.

The compound `CC(=O)c1cccc(N2CCC(NC(=O)N(C)C3CCN(S(C)(=O)=O)CC3)CC2)c1` displayed a Ki in assay [1] of 164 nM. Compared with the last compound, the Ki is about 2.5-fold lower.

Compound `CN(C(=O)NC1CCN(c2cccc(F)c2)CC1)C1CCN(S(C)(=O)=O)CC1` came in with a Ki in assay [1] of 35 nM. Against the preceding compound, the Ki is about 4.7-fold lower.

Consider `CCC(=O)N1CCC(N(C)C(=O)N[C@H]2CC[C@H](c3cc(F)cc(F)c3)CC2)CC1`, for which the Ki in assay [1] amounted to 1.5 nM.

In turn, `CN(C(=O)NC1CCN(c2cccc(Cl)c2)CC1)C1CCN(S(C)(=O)=O)CC1` returned a Ki in assay [1] of 13 nM.

In the case of `CN(C(=O)NC1CCN(c2ccccc2)CC1)C1CCN(S(C)(=O)=O)CC1`, the Ki in assay [1] was 303 nM.

In assay [1], `CN(C(=O)NC1CCN(c2ccc(F)cc2)CC1)C1CCN(S(C)(=O)=O)CC1` registered a Ki of 799 nM. This Ki is about 2.6-fold higher than that of the compound before.

As for `CN(C(=O)NC1CCN(c2ccc(F)c(Cl)c2)CC1)C1CCN(S(C)(=O)=O)CC1`, the inhibitory constant (Ki) in assay [1] is 160 nM.

`CN(C(=O)N[C@H]1CC[C@H](c2ccccc2)CC1)C1CCN(S(C)(=O)=O)CC1` registered a Ki in assay [1] of 52 nM.

With `CN(C(=O)NC1CCN(c2ccc(F)c(F)c2)CC1)C1CCN(S(C)(=O)=O)CC1`, in assay [1], the Ki was 312 nM.

For `CN(C(=O)N[C@H]1CC[C@H](c2cc(F)cc(F)c2)CC1)C1CCN(S(C)(=O)=O)CC1`, the affinity in assay [1] corresponds to a Ki of 1.2 nM.

`CN(C(=O)NC1CCN(c2ccc(Cl)c(Cl)c2)CC1)C1CCN(S(C)(=O)=O)CC1` yielded a Ki in assay [1] of 48 nM.

Turning to `CCS(=O)(=O)N1CCC(N(C)C(=O)N[C@H]2CC[C@H](c3cc(F)cc(F)c3)CC2)CC1`, the Ki in assay [1] was 0.75 nM. This Ki is about 64-fold lower than that of the compound before.

`CC(C)C(=O)N1CCC(N(C)C(=O)NC2CCN(c3cc(F)cc(F)c3)CC2)CC1`: in assay [1], the Ki was determined as 2.6 nM. This Ki lies about 3.5-fold higher than the previous one.

Take `CCCS(=O)(=O)N1CCC(N(C)C(=O)NC2CCN(c3cc(F)cc(F)c3)CC2)CC1`: affinity in assay [1] was put at a Ki of 3.4 nM.

As for `CC(=O)N1CCC(N(C)C(=O)N[C@H]2CC[C@@H](c3ccccc3)CC2)CC1`, the Ki in assay [1] is > 1000 nM.

In assay [1], `CN(C(=O)NC1CCN(c2ccc(Br)cc2)CC1)C1CCN(S(C)(=O)=O)CC1` returned a Ki of 819 nM.

For the compound `CCCC(=O)N1CCC(N(C)C(=O)N[C@H]2CC[C@H](c3cc(F)cc(F)c3)CC2)CC1` (stereo in doubt; 21e), in assay [1], the affinity, expressed as Ki, was 2 nM.

Turning to `CCCC(=O)N1CCC(N(C)C(=O)NC2CCN(c3cc(F)cc(F)c3)CC2)CC1`, affinity in assay [1] was put at a Ki of 5.9 nM. This Ki lies about 3-fold higher than the previous one.

`Cc1ccccc1N1CCC(NC(=O)N(C)C2CCN(S(C)(=O)=O)CC2)CC1` returned a Ki in assay [1] of 52 nM. This Ki is about 8.8-fold higher than that of the compound before.

In turn, `CN(C(=O)NC1CCN(c2ccc(Cl)cc2)CC1)C1CCN(S(C)(=O)=O)CC1` had a Ki in assay [1] of 130 nM.

In turn, `CCS(=O)(=O)N1CCC(N(C)C(=O)NC2CCN(c3cc(F)cc(F)c3)CC2)CC1` returned a Ki in assay [1] of 2.8 nM.

`CN(C(=O)NC1CCN(c2cc(Cl)cc(Cl)c2)CC1)C1CCN(S(C)(=O)=O)CC1` came in with a Ki in assay [1] of 1.1 nM. Against the preceding compound, the Ki is about 2.5-fold lower.

On to `CN(C(=O)NC1CCN(c2cccc(Br)c2)CC1)C1CCN(S(C)(=O)=O)CC1`, for which, in assay [1], the affinity, expressed as Ki, was 8.8 nM.

In the case of `Cc1cccc(N2CCC(NC(=O)N(C)C3CCN(S(C)(=O)=O)CC3)CC2)c1`, in assay [1], the affinity corresponds to a Ki of 20 nM.

On to `CC(C)S(=O)(=O)N1CCC(N(C)C(=O)NC2CCN(c3cc(F)cc(F)c3)CC2)CC1`, for which, in assay [1], the Ki came out at 3.2 nM. This Ki lies about 6.2-fold lower than the previous one.

In assay [1], `CN(C(=O)NC1CCN(c2ccccc2F)CC1)C1CCN(S(C)(=O)=O)CC1` returned an inhibitory constant (Ki) of 88 nM.

As to `COc1cccc(N2CCC(NC(=O)N(C)C3CCN(S(C)(=O)=O)CC3)CC2)c1`, the affinity in assay [1] corresponds to a Ki of 311 nM.

In assay [1], `CN(C(=O)N[C@H]1CC[C@@H](c2ccccc2)CC1)C1CCN(S(C)(=O)=O)CC1` came in with a Ki of 500 nM. This Ki lies about 1.6-fold higher than the previous one.

For the compound `CCCC(=O)N1CCC(N(C)C(=O)N[C@H]2CC[C@H](c3cc(F)cc(F)c3)CC2)CC1` (stereo in doubt; 21h), in assay [1], the affinity, expressed as Ki, was 2.4 nM.

`CN(C(=O)NC1CCN(c2cc(F)cc(F)c2)CC1)C1CCN(S(C)(=O)=O)CC1` came in with an inhibitory constant (Ki) in assay [1] of 3.2 nM. This Ki and that of the compound before are within 1.5-fold of each other.

For the compound `CC(=O)N1CCC(N(C)C(=O)NC2CCN(c3cc(F)cc(F)c3)CC2)CC1`, the affinity in assay [1] corresponds to a Ki of 7.4 nM.

`CN(C(=O)Nc1ccc(-c2cc(F)cc(F)c2)cc1)C1CCN(S(C)(=O)=O)CC1` had a Ki in assay [1] of 0.4 nM. Also, in assay [2], the Kb was determined as 0.4 nM. This compound registered an ED50 in the assay with Rattus norvegicus of 0.4 mg/kg.
